ROMK primary = modulates human ROMK potassium channel activity; B-score at 10 µM; 130,000 compounds, 2% hits; P48048; Tet-inducible ROMK, thallium flux fluorescence; actives lie on both sides;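 active = signal ratio slope over the read window, or its plate-corrected B-score, at least 3 SD from the plate mean, either direction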;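 also: B-score of the F/F0 ratio slope over 7 to 12 s after thallium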
Target sequence (P48048 whole entry, looked up): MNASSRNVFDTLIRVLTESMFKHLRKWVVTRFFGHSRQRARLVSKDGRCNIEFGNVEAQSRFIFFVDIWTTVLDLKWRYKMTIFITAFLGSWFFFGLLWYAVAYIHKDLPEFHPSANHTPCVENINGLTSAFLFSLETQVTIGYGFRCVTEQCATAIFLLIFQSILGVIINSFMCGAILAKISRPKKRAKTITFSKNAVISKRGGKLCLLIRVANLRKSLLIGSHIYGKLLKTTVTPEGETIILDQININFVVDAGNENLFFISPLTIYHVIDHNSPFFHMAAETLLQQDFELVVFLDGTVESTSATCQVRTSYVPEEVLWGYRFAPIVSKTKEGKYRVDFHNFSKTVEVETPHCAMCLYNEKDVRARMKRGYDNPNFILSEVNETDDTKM
Calb biofilm kill = mixture kills Candida albicans biofilm cells; 120,000 compounds, 0.02% hits; AID 1242; inhibition, % at 7.6 µM; C. albicans biofilm persisters + clotrimazole, fluorescence viability; primary screen in compound mixtures of four per well;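 also: compounds exposed to preformed 24 h biofilms for 48 h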
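Incubation: 24 h biofilm formation, then 48 h compound exposure, 37 °C | Material: C. albicans biofilms | Buffer or medium: RPMI/MOPS medium, pH 7.0 | Measured by: 2-h Alamar Blue fluorescence, 535/590 nm excitation/emission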
ROMK hit retest = retested hit modulating human ROMK potassium channel; AID 1917; 3,000 compounds, 54% hits; normalized thallium flux (F/F0 slope) at 10 µM; shares compounds with ROMK primary; ROMK thallium flux, fluorescence ratio; active compounds read low;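 active = Flux at 10 µM at least 3 SD below or above vehicle control mean in one or both replicates; inconclusive = no clear call, values can overlap the other calls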
Each line names hits and unclear results; the compound was inactive in the other large screens (follow-up assays come after a bar, where shown). Only a selection was taken, and hits are over-represented in it overall.

COc1ccc(C(=O)COC(=O)c2ccccc2NS(=O)(=O)c2ccc(O)c([N+](=O)[O-])c2)cc1	none (no result: ROMK primary) | ROMK hit retest inactive
CC(C)(C)Sc1ccc([N+](=O)[O-])cc1C(=O)Nc1ccncc1	none (no result: ROMK primary)
O=S(=O)(NCc1ccccc1)NCc1ccccc1	none (no result: ROMK primary) | ROMK hit retest inactive
Cc1ccc(C)c(Cn2c(C)nc3c(sc(=S)n3-c3ccccc3)c2=O)c1	none
CC(=O)Nc1ccc(-n2nnnc2SCC(=O)Nc2cccc(NC(=O)c3ccco3)c2)cc1	none (no result: ROMK primary)
O=C(N/N=C/c1ccc(N2CCOCC2)cc1)c1ccccc1OCCOc1ccccc1	none
CCOC(=O)c1cnc2c(C)cccc2c1NCc1ccco1	none (no result: Calb biofilm kill)
CCCCN(C(=O)c1cccc2c(=O)c(C)c(-c3ccccc3)oc12)c1ccccc1	ROMK primary -3.7 | ROMK hit retest 0.0628
Cc1cn2c(N)c(C=C3C=C(Cl)C(=O)C(Cl)=C3)c(=O)nc2s1	ROMK primary -6.1 | ROMK hit retest 0.025
Brc1ccc(N=C/C=C/C=C/Nc2ccc(Br)cc2)cc1	none (no result: ROMK primary, Calb biofilm kill) | ROMK hit retest inconclusive
CCn1cc(-c2cc(C(=O)O)c3ccccc3n2)cn1	none
COc1ccc(/C=C2\CC/C(=C\c3ccc(OC)c(OC)c3)C2=O)cc1OC	none
COC(=O)C1=C(C)N(Cc2ccco2)C(=O)N[C@H]1c1cccc(C(F)(F)F)c1	none
CSc1ccc(CN2CCC(C(=O)NCc3ccc(C)cc3)CC2)cc1	none
Cc1ccc(NC(=O)C2CCCN2C(=O)OC(C)(C)C)cc1C (configuration not stated)	none (no result: ROMK primary)
COCCCNCCCCOc1ccccc1-c1ccccc1	none
CC(=O)c1c(C)[nH]c(C(=O)Nc2nc(C)cs2)c1C	ROMK primary 2.8 | ROMK hit retest inactive
CC(=O)Oc1oc(-c2ccccc2)nc1C=Nc1ccc(N(C)C)cc1	none (no result: ROMK primary) | ROMK hit retest 0.06
Cc1cc(Cl)ccc1OCc1cn2cccnc2n1	ROMK primary 4.07 | ROMK hit retest inconclusive
CCn1nnc(NC(=O)COc2ccc([N+](=O)[O-])cc2)n1	none (no result: ROMK primary)
CCOc1ccc2[nH]c(=O)c(CN(CCO)C(c3nnnn3C3CCCCC3)C(C)C)cc2c1 (configuration not stated)	ROMK primary -2.4 (no result: Calb biofilm kill) | ROMK hit retest 0.059
N#CCNc1ccc([N+](=O)[O-])cc1C#N	none
CCCc1ccc(C(=O)NNc2ccccc2F)cc1	none (no result: ROMK primary)
Cc1ccccc1N(CC(=O)NC1CCCC1)C(=O)c1csnn1	ROMK primary 1.3 | ROMK hit retest inconclusive
Cc1ccc(CNC(=O)Cn2c(=O)c3sccc3n(Cc3ccc([N+](=O)[O-])cc3)c2=O)cc1	none
CCCc1nn(C)c2c(=O)[nH]c(-c3cc(S(=O)(=O)Nc4ccc(NC(C)=O)cc4)ccc3OCC)nc12	none (no result: ROMK primary)
CCN1C(=O)N(S(=O)(=O)c2ccc(C)cc2)[C@@H](c2ccccc2)C(C(=O)OC)=C1C	none (no result: ROMK primary)
COc1ccccc1N1CCN(CCNC(=O)Nc2cccc(C)c2C)CC1	ROMK primary -2.8 (no result: Calb biofilm kill) | ROMK hit retest 0.059
CNc1ccc([N+](=O)[O-])cc1-c1nc2ccccc2[nH]c1=O	none (no result: ROMK primary)
COc1ccc2cc(C(c3nnnn3C3CCCC3)N3CCOCC3)c3nnnn3c2c1 (configuration not stated)	none
O=C1NN(c2ccccc2)C(=O)/C1=C/c1ccc(Sc2cccc3ccccc23)o1	ROMK primary -3.89 | ROMK hit retest 0.0673
Cc1ccc(OCCn2c(CCCO)nc3ccccc32)cc1	none (no result: Calb biofilm kill)
Cc1cc(C(=O)Nc2nnc(C(F)(F)F)s2)cs1	none (no result: ROMK primary)
CCCS(=O)(=O)N1CCN(S(=O)(=O)c2ccccc2)CC1	none (no result: Calb biofilm kill)
CN(C)c1nc(Oc2ccc(C(=O)OCC(=O)Nc3ccccc3)cc2)nc(N(C)C)n1	none (no result: ROMK primary, Calb biofilm kill) | ROMK hit retest inactive
Cc1ccc(C=Nc2ccccc2C(N)=O)cc1	none (no result: Calb biofilm kill)
CN(C)CCCNC(=O)/C(=C\c1ccc(-c2cccc([N+](=O)[O-])c2)o1)NC(=O)c1ccccc1	none
Cc1ccc2[nH]c(=O)c(C(c3nnnn3CC3CCCO3)N3CCc4ccccc4C3)cc2c1 (configuration not stated)	none (no result: Calb biofilm kill)
Nc1ccc2oc(C3CCCCC3)nc2c1	none
Cn1c(-c2ccc3c(c2)OCO3)cnc1NCc1ccccc1Cl	none
CCOC(=O)CC(=O)CSc1nnc(Cn2c(=O)sc3ccccc32)n1C	none (no result: Calb biofilm kill)
CNC(=O)CCCc1nc(-c2ccccc2Cl)no1	ROMK primary 3.1 (no result: Calb biofilm kill) | ROMK hit retest inactive
O=C1C2CCCN2C(c2ccccc2F)N1c1ccc(Cl)cc1 (configuration not stated)	ROMK primary 1.5 (no result: Calb biofilm kill) | ROMK hit retest inactive
CC1CCC(C(C)C)C(OC(=O)Cn2c(-c3ccccc3)[n+](C)c3ccccc32)C1 (configuration not stated)	ROMK primary -6.3 | ROMK hit retest 0.039
COC(=O)c1cccc(NC(=O)c2ccco2)c1	none
CCOP(=O)(Nc1ccc2oc(=O)c3ccccc3c2c1)OCC	none (no result: ROMK primary)
COc1cc(/C=C(\C#N)C(=O)NCC2CCCO2)cc(OC)c1OC (configuration not stated)	none
O=C(C[n+]1ccc(Cc2ccccc2)cc1)Nc1ccccc1	none
N#CCCN(Cc1cccnc1)C(=S)NC1CC2C=CC1C2 (configuration not stated)	none (no result: ROMK primary)

Screening data as filed in PubChem BioAssay.
